Source: PubChem
CHO parental Ca – ATP-evoked calcium signal inhibitors, parental CHO, primary screen, counter-screen for OX1R antagonist project, cell-based, fluorescence, Fluo-8 calcium dye; parental CHO-K1, ATP-induced calcium, Fluo-8 fluorescence; inhibition, % at 5.6 µM; hit rate 0.63% among 330,000; AID 463079, 2010;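 active = inhibition above that plate's mean sample inhibition plus 3 SD, cut at about 26% in these data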
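Test system: untransfected parental CHO cell line; also added: ATP stimulus; dosing: 5.6 µM, single dose; signal: calcium-sensitive Fluo-8 fluorescence; measure: percent inhibition of ATP-evoked calcium rise, normalized to controls; benchmarks: low control ATP plus DMSO, high control DMSO only; replication: one well per compound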
OX1R antag-1 – antagonists of human orexin 1 receptor (OX1R). hit rate 1.8% among 330,000. OX1R-expressing cells, FRET antagonist read-out. inhibition, % at 6.6 µM; in the data active = inhibition mostly above about 38%, no sharp cut-off; inactive = mostly below about 40%
Target sequence (O43613 whole entry, looked up): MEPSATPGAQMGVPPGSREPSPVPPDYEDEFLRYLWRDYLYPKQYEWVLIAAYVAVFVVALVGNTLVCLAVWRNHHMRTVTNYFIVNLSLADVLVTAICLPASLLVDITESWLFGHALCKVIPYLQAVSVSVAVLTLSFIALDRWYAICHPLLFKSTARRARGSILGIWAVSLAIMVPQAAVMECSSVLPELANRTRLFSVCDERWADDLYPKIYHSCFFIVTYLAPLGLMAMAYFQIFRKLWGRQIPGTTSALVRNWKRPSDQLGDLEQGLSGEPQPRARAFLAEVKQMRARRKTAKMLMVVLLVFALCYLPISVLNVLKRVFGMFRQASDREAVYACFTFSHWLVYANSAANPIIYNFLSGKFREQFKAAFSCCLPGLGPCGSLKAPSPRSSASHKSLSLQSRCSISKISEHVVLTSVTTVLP
GPR7 antagonist – GPR7 receptor antagonists, primary screen, cell-based, fluorescence, single concentration; hit rate 1.1% among 290,000; inhibition, % at 4.4 µM; GPR7-expressing cells, fluorescence antagonist assay; AID 1861, 2009; in the data active = inhibition above about 16%, passing the limit was not always enough;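 also: cells stimulated with the agonist NPW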
Target sequence (P48145 whole entry, looked up): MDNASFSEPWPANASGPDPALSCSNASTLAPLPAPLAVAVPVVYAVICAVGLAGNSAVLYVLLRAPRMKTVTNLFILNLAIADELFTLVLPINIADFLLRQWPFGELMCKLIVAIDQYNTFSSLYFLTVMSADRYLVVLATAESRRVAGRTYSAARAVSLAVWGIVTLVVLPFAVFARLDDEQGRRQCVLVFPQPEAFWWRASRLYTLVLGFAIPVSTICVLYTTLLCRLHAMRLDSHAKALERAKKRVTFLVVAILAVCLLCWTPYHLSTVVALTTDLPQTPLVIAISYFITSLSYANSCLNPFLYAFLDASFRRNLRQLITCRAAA
OX1R antag-2 – OX1R (HCRTR1) antagonists, primary screen, fluorescence, CHO/OX1R cells, Fluo-8 calcium, orexin A. AID 434989, 2010. Orexin/Hypocretin receptor type 1 (Homo sapiens), O43613. hit rate 0.43% among 330,000. inhibition, % at 5 µM. Fluo-8 calcium fluorescence;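 active = inhibition above its plate's threshold, mean inhibition of all tested compounds on the plate plus 3 SD, cut at about 37% in these data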
TAAR1 agonist – human TAAR1 agonists, primary screen, Fluo-8 calcium fluorescence, CHO RD-HGA16 cells; activation, % at 3 µM; AID 624467, 2012; vehicle wells 0%, saturating PEA agonist 100%; hit rate 0.99% among 360,000; Trace amine-associated receptor 1 (Homo sapiens), Q96RJ0;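 active = activation above the mean activation of all test compounds in the run plus 3 SD, cut at about 38% in these data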
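Test system: RD-HGA16 (CHO) cells co-expressing Gα16 and hTAAR1 | Doses: Single dose, 3 µM | Schedule: 17-24 h seeding, 75 min 37 °C dye, 30 min RT | Evaluation: % activation from peak over basal fluorescence ratio, DMSO-to-PEA scaled | Technique: Kinetic Fluo-8 calcium fluorescence | Benchmarks: Low control DMSO, high control PEA (EC100)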
TAAR1 antagonist – human TAAR1 antagonists, primary screen, Fluo-8 calcium fluorescence, CHO RD-HGA16 cells. inhibition, % at 3 µM. antagonist. hit rate 1.5% among 360,000. Trace amine-associated receptor 1 (Homo sapiens), Q96RJ0;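 active = inhibition above a per-plate cutoff, the mean inhibition of test compounds on that plate plus 3 SD, cut at about 49% in these data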
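System: CHO RD-HGA16 cells bearing hTAAR1. Reagent: EC80 β-phenethylamine stimulus. Schedule: seeding 17-24 h prior, 75-min 37 °C, 30-min RT dye loading. Signal: Fluo-8 intracellular calcium dye fluorescence, real-time kinetic reads. Read-out: % inhibition from peak post-agonist over basal fluorescence ratio. Benchmarks: vehicle wells and EC80 agonist wells. Replicates: n of 1.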
TAAR1 nonsel count – nonselective antagonists in TAAR1 counter-screen cells, counter-screen for hTAAR1 antagonist project, cell-based, fluorescence, calcium; hit rate 77% among 2,400; inhibition, % at 3 µM; AID 651780, 2012; shares compounds with TAAR1 antagonist; counterscreen cell line, antagonist mode; in the data active = inhibition above about 22%;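 also: CHO-Ga16 host cells stimulated with ATP at an EC80 level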
TAAR1 antag conf – human TAAR1 antagonists, retest of hits, confirmation, cell-based, fluorescence | shares compounds with TAAR1 antagonist | TAAR1-expressing cells, fluorescence antagonist read-out | inhibition, % at 3 µM | hit rate 40% among 2,400 | AID 651785, 2012; in the data active = inhibition above about 49%;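 also: CHO-Ga16 host cells challenged with agonist PEA near its EC80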
Ga16 nonsel ag – calcium activation in Ga16-expressing cells, counter-screen for TAAR1 antagonist project, cell-based, fluorescence. shares compounds with TAAR1 antagonist. agonist counterscreen. activation, % at 3 µM. hit rate 18% among 2,400; in the data active = activation above about 12%
TAAR1 ag counter – TAAR1 activation by candidate antagonists – cell-based, fluorescence, counter-screen for TAAR1 antagonist project | hTAAR1 cell line, agonist mode | shares compounds with TAAR1 antagonist | activation, % at 3 µM | hit rate 2% among 2,400; in the data active = activation above about 37%;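 also: CHO cells stably expressing TAAR1 with calcium dye readout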
Numbers stand for hits; . = inactive; / = no result shown; ! = not confirmed by another sample. Compounds with a hit are over-represented: about 4.6% of the library has one in this group of screens.

SMILES	CHO parental Ca	OX1R antag-1	GPR7 antagonist	OX1R antag-2	TAAR1 agonist	TAAR1 antagonist	TAAR1 nonsel count	TAAR1 antag conf	Ga16 nonsel ag	TAAR1 ag counter
Cc1cccc(NC(=O)Cn2nnc(-c3cccs3)n2)c1C	.	.	.	.	.	66.1	.	.	.	.
COC(=O)c1ccc(C)c(NC(=O)CSc2nnc3ccccn23)c1	.	.	/	.	.	87.5	.	.	.	.
CC(NC(=O)c1ccc(CS(=O)(=O)c2ccc(Cl)cc2)o1)c1ccc2c(c1)OCCO2 (centres undefined)	.	.	.	.	.	59	32	53	.	.
O=S(=O)(c1cccc(COc2ccc(Cl)cc2Cl)c1)N1CCOCC1	.	.	.	.	.	.	/	/	/	/
COc1ccccc1N(C)S(=O)(=O)c1ccc(C(=O)NCc2ccc3c(c2)OCO3)cc1	.	.	.	.	.	67	31	53	.	.
CN=C(Nc1cccc(OC)c1)SC1CC(=O)N(c2ccc(C(=O)O)cc2)C1=O (centres undefined)	.	.	.	.	.	.	/	/	/	/
CCOc1ccccc1OCCCOc1ccc([N+](=O)[O-])cc1Cl	.	.	.	.	.	.	/	/	/	/
CN(C)S(=O)(=O)c1cccc(C(=O)OCC(=O)c2ccc3c(c2)NC(=O)CO3)c1	.	.	.	.	.	66	28	.	13	.
C[C@H](O)[C@@H]1C(=O)N2CCc3ccc(-c4cccc(F)c4)cc3[C@@H]2C[C@@H]1N(C)C(=O)Nc1ccccc1	/	/	/	/	.	.	/	/	/	/
COc1cccc(CNC(=O)N2CCN(c3ccccc3Cl)CC2)c1	.	.	.	.	.	49	22	.	.	.
CC(C)COc1ccc(C(=O)N/N=C/c2ccoc2)cc1	.	.	.	.	.	62	.	.	.	.
O=C1c2ccccc2C(Nc2ccc3c(c2)OCCO3)N1c1ccc(Cl)cn1 (centres undefined)	.	.	.	.	.	50.5	23.4	.	.	.
O=C(CSc1n[nH]c(=O)n1C1CC1)Nc1cc(Cl)ccc1Oc1ccccc1	32.7	.	.	.	.	79.0	46.6	65.7	13.8	.
O=C(O)CNS(=O)(=O)c1ccc2c(c1)C(=O)c1cc(S(=O)(=O)NCC(=O)O)ccc1-2	/	/	.	/	.	.	/	/	/	/
C[C@H](NC(=O)c1nc[nH]c1C(=O)NCC(=O)OCc1ccccc1)C(=O)OCc1ccccc1	.	.	.	.	.	70.7	36.3	61.6	.	.
COc1nc(N)c(C#N)c(-c2ccc(N(C)CCC#N)cc2)c1C#N	.	.	.	.	.	80.6	29.2	52.3	17.3	.
NS(=O)(=O)c1cccc(NC(=O)c2cc(-c3cccs3)nc3ccccc23)c1	.	.	.	.	.	67	37	50	.	.
Cc1ccc(OCCNC(=O)c2cc(C(=O)NCCOc3ccc(C)cc3)cc([N+](=O)[O-])c2)cc1	.	.	.	.	.	.	/	/	/	/
COc1ccc([N+](=O)[O-])cc1NC(C)C	.	.	.	.	.	.	/	/	/	/
COc1ccc2[nH]c(=O)c(CN(CC3CCCO3)S(=O)(=O)c3ccccc3)cc2c1 (centres undefined)	.	.	.	.	.	.	/	/	/	/
O=c1c2ccc([N+](=O)[O-])cc2ncn1CCOc1ccccc1	.	68	.	.	.	77	26	62	.	.
COc1ccc(-c2cc(C(=O)Nc3c(C)n(C)n(-c4ccccc4)c3=O)c3ccccc3n2)cc1	.	.	.	.	.	58.5	25.6	.	.	.
Cc1ccc(N(Cc2cc3ccccc3[nH]c2=O)C(=O)c2cccs2)cc1C	.	.	.	.	.	.	/	/	/	/
COCc1cc(C)nc(N2CCCCC2)c1C#N	.	.	.	.	.	.	/	/	/	/
O=C(Nc1ccccc1)OCCCc1ccccc1	.	.	.	.	.	.	/	/	/	/
SMILES	CHO parental Ca	OX1R antag-1	GPR7 antagonist	OX1R antag-2	TAAR1 agonist	TAAR1 antagonist	TAAR1 nonsel count	TAAR1 antag conf	Ga16 nonsel ag	TAAR1 ag counter
CC(=O)N1c2ccc(S(=O)(=O)N3CCCC(C(=O)Nc4ccc(F)cc4)C3)cc2CC1C (centres undefined)	.	.	.	.	.	.	/	/	/	/
COc1ccc(S(=O)(=O)N(C)CC(=O)NCc2ccccc2)cc1OC	.	.	.	.	.	91.5	.	.	.	.
Cc1cc(/C=N/NC(N)=S)c(C)n1-c1ccc(Br)cc1	.	.	.	.	.	95.3	.	92.2	12.1	.
O=C(Nc1ccc(-c2noc(CCc3ccccc3)n2)cc1)c1cccnc1	.	.	.	.	.	69	37	51	14	.
NS(=O)(=O)c1ccc(CNC(=O)Cc2cccs2)cc1	.	.	.	.	.	.	/	/	/	/
Fc1cccc(-c2c(-c3ccccc3)ncc3cc(F)ccc23)c1	.	.	/	.	.	72.1	.	.	.	.
CCN(CC)C(=O)CN1CCC(c2nc3cc(C)c(C)cc3[nH]2)CC1	.	.	.	.	.	.	/	/	/	/
NC(=O)c1nsc(C(=O)N(c2cccc(O)c2)C(C(=O)NC2CCCC2)c2ccc(Cl)cc2)c1N (centres undefined)	.	.	.	.	.	66	25	53	.	.
O=C(CCN1CCCCC1=O)NC1CCCc2c1cnn2-c1ccccc1F (centres undefined)	.	.	.	.	.	.	/	/	/	/
COc1ccc(Nc2cc(C(=O)NCc3ccco3)c3ccccc3n2)c(OC)c1	.	.	.	.	.	50.8	.	.	.	.
O=C(NCCCN1CCOCC1)c1ccccc1N1C(=O)[C@@H]2Cc3c([nH]c4ccccc34)C(c3ccc(F)cc3)N2C1=O (some centres undefined)	.	.	.	.	.	73	26	.	.	.
CC1CCN(C(=O)C2CCCN(c3ncnc4c3nc3n4CCCCC3)C2)CC1 (centres undefined)	.	.	.	.	.	.	/	/	/	/
CC(=O)Nc1cc(-c2ccc(CO)cc2)cn2c(-c3cccc(C(F)(F)F)c3)cnc12	/	/	/	/	.	70	36	51	.	.
Cc1ccccc1C(=O)N1CCN(c2ccc(NC(=O)c3cccc(OC(C)C)c3)cc2)CC1	.	.	.	.	.	.	/	/	/	/
